The results in this text go back to ChEMBL document CHEMBL4138186, “Synthesis and bio-evaluation of indole-chalcone based benzopyrans as promising antiligase and antiproliferative agents” (Eur J Med Chem, 2018).

Active and inactive are the calls of the source. The calls are words filed in the database; no cut-off is given here.

In one test the test system is HEK293. The test is described as follows: Cytotoxicity against HEK293 cells after 48 hrs by MTT assay. Format: cell-based. As to conditions: Homo sapiens, HEK293, 48 h. For orientation: Formazan colour is commonly taken as a measure of viable cells.
Test [1] has as its system DLD-1. The test is described as follows: Antiproliferative activity against human DLD1 cells at 10 uM after 48 hrs by MTT assay. It is filed as functional, cell-based. In a few lines: (§1)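 Cells seeded and allowed to adhere overnight, then given compound from 10 mM DMSO stock; DMSO alone as vehicle control. Grown 48 h, MTT (5 mg/ml) added for 3 h, formazan dissolved in DMSO, absorbance read at 590 nm. % inhibition = (A control − A treated)/A control × 100; three independent biological replicates. Single-point screen at 10 μM; IC50 from three independent experiments.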

For test [2], the system named is DLD-1. Briefly: Anti-migratory activity in human DLD1 cells at 2.5 to 5 uM after 12 to 48 hrs by wound healing assay. It is filed as functional, cell-based. In short, it runs like this: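 DLD-1 monolayer at 70-80% confluence scratched with a pipette tip, then exposed to 2.5 and 5 μM for 12, 24 and 48 h (methods state 12, 24, 36 h). Wound imaged by phase-contrast microscopy; % open area quantified at each time point. Mean of three independent experiments.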

For test [3], the target named is T1, DNA ligase 3 (Homo sapiens) (UniProt P49916).
T1 sequence (whole entry): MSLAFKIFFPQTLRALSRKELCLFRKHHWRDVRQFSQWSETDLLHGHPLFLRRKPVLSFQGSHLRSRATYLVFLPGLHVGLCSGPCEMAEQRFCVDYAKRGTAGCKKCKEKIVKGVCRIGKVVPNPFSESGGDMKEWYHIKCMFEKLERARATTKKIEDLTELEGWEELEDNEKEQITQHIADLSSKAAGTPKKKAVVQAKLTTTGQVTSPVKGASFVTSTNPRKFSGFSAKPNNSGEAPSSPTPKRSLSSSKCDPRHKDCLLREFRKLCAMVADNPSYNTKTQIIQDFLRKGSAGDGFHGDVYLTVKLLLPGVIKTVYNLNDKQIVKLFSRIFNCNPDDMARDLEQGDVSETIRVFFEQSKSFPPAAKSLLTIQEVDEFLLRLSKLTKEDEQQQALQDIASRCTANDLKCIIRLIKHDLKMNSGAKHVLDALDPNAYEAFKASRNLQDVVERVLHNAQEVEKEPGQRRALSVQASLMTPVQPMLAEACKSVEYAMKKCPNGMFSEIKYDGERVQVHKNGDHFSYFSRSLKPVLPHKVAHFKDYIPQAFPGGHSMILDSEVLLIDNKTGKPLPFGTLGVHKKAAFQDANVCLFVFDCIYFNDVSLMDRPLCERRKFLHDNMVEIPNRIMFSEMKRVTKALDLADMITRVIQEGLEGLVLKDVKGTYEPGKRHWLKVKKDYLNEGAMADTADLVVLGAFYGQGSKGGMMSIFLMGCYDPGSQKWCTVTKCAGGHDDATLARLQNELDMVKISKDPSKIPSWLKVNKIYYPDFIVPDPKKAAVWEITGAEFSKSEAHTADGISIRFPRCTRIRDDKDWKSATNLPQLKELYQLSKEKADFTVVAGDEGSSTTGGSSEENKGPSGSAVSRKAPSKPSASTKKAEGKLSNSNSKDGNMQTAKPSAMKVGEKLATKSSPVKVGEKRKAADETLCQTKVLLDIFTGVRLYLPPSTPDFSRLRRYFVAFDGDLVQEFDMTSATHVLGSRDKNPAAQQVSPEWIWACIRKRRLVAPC
Briefly: Inhibition of human Lig3beta at 10 uM using double strand nicked DNA as substrate at 3.125 to 50 uM after 30 mins in presence of ATP by acrylamide-based fluorescence-assay.

For the next test, the system named is HeLa. The test is described as follows: Antiproliferative activity against human HeLa cells after 48 hrs by MTT assay. It is filed as functional, cell-based. In a few lines:
as §1

In general, IC50 refers to the point on the concentration scale where inhibition reaches its midpoint. A low value points to greater potency in that assay. As for `Cc1[nH]c2ccccc2c1C1C(C#N)=C(N)Oc2c1cc(/C=C/C(=O)c1cccs1)cc2C(C)(C)C` (stereo not given), the IC50 was 12.4 µM in the test on HEK293 and 6.4 µM in the test on HeLa. Further, the result with DLD-1 [1] and in the test on DLD-1 [2] was Active. Also, the inhibition entry in test [3] was “inactive”.
